# Shown are actives, neighbours in structure and some others; about 1.6% of the full set was active somewhere.
# TRAIL sens C8: sensitizes caspase-8 expressing cells to TRAIL. 360,000 tested, 1% active. inhibition (viability loss, TRAIL sensitization), % at 10 µM. AID 624354. NB7+C8 cells + TRAIL, ATPlite viability luminescence;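 active = compounds causing at least 50% loss of cell viability in the single-dose screen, relative to plate controls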
# PPC-1+TRAIL kill: PPC-1 cancer cell killing with TRAIL present; PPC-1 cells + TRAIL, ATPLite viability luminescence; 220,000 tested, 0.41% active; cell killing (% activity), % at 4 µM or 5 µM;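 active = cell killing above 50% in the first pass at 4 µM, then a duplicate retest at 5 µM averaging 50% or more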
# FLuc stim CS: firefly luciferase counter-screen for stimulation assays. activation factor at 10 µM. 200,000 tested, under 10 active. ATPlite luciferase biochemical, luminescence, 10 min; 0 = ATP-free wells, 1 = DMSO control. P08659;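 active = luciferase activation factor, scaled between plate controls, of at least 2 with compound at 10 µM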
# Target sequence (P08659 whole entry, looked up): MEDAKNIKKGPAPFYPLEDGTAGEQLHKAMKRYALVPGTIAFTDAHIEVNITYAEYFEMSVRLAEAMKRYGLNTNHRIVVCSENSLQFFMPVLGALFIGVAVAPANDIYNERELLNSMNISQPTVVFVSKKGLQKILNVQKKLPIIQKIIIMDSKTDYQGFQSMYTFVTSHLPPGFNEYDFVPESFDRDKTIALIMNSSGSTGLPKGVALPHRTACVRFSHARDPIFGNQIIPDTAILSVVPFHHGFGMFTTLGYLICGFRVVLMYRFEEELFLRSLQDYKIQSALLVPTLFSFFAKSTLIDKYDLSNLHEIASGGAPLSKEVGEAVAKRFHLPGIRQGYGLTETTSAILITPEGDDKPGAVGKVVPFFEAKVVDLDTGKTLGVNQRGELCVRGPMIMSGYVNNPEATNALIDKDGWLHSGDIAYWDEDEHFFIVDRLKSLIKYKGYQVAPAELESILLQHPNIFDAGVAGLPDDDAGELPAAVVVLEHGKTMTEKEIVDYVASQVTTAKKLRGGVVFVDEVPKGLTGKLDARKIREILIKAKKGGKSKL
#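 Assay system: Luciferase/luciferin detection reagent, cell-free biochemical luciferase assay / Also added: ATP substrate / Schedule: 10 min at ambient temperature / Measured by: luminescence measurement of luciferase light output / Benchmarks: low control with PBS replacing ATP, high control enzyme plus ATP without compound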
# FLuc inhib CS: counter-screen for luciferase assay inhibitors: firefly luciferase inhibition. ATPLite firefly luciferase biochemical luminescence, 10 min. 200,000 tested, 1.5% active. inhibition, % at 10 µM. P08659;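 active = inhibition above about 50% when tested at 10 µM, limit read from the data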
# A number is an active result; 0 = inactive; - = not tested or not shown.
SMILES,TRAIL sens C8,PPC-1+TRAIL kill,FLuc stim CS,FLuc inhib CS
Cc1ccc(C=C2C=C(c3ccccc3)OC2=O)cc1,0,-,-,-
CCC1Sc2ccc(S(=O)(=O)CCC(=O)Nc3ccccc3Cl)cc2NC1=O (configuration not stated),0,-,-,-
N/C(=N\OC(=O)c1ccc2c(c1)OCO2)c1cccc([N+](=O)[O-])c1,0,0,0,96
Cc1ccc(C(=O)Sc2cccccc2=O)cc1,60.7,-,-,-
N/C(=N\OC(=O)c1ccccc1Cl)c1ccc(Cl)cc1,83.1,0,0,56.5
Brc1ccc(-c2nc(-c3ccccn3)no2)o1,0,0,0,74
CC(C)N(Cc1ccccc1)C(=O)COC(=O)c1cnc(Cl)c(Cl)c1,75,-,-,-
CC(=O)c1ccc(N=Nc2c(C)[nH][nH]c2=O)cc1,0,-,-,-
O=C(c1ccccc1)c1ccc(NCCCn2ccnc2)c([N+](=O)[O-])c1,0,-,-,-
Cc1cc(C)c2sc(N(CCCN(C)C)C(=O)c3ccc(S(=O)(=O)N4CCc5ccccc5C4)cc3)nc2c1,91.8,-,-,-
O=C(CCN1CCN(c2ccccc2)CC1)NNC(=O)Cc1ccccc1Cl,0,-,-,-
Cn1cc(C=O)c2cc(S(=O)(=O)N3CCOCC3)ccc21,0,0,0,0
O=c1cc2c(nn1Cc1cccc([N+](=O)[O-])c1)-c1ccccc1CC2,0,0,0,0
CCOC(=O)c1nn(-c2ccc(C)cc2)cc1O,0,0,0,59
COCCSc1ccccc1C(=O)Nc1ccc(Cl)cn1,0,0,0,0
COc1ccc(C/C(N)=N/OC(=O)c2cccs2)cc1,0,0,0,0
COc1ccc(C2C(C(=O)c3ccco3)=C(O)C(=O)N2Cc2cccnc2)cc1OC (configuration not stated),0,0,0,0
O=C(NCCc1c[nH]c2ccccc12)c1ccc2[nH]c(=O)c(=O)[nH]c2c1,0,-,-,-
COc1cc(OC)cc(-c2cc3ccc(OC)cc3cn2)c1,83,-,-,-
CCOc1ccc(N=C(C)C2=C(O)c3ccccc3C2=O)cc1,0,0,-,-
CCOc1cccc2cc(-c3nnc(NCc4ccco4)s3)c(=O)oc12,55,0,0,0
Cc1ccc(C(=O)N/N=C2\CCc3ccccc32)c(C)c1,0,0,0,62
Cc1cccc2sc(N(CCCN(C)C)C(=O)c3ccc(S(=O)(=O)N4CCc5ccccc5C4)cc3)nc12,0,-,-,-
COc1cc(C=C2C(=O)c3ccccc3C2=O)ccc1O,0,0,-,-
Cc1ccc(/C=C2\Sc3ccccc3C2=O)s1,0,0,0,87
SMILES,TRAIL sens C8,PPC-1+TRAIL kill,FLuc stim CS,FLuc inhib CS
N/C(=N\OC(=O)c1cccs1)c1ccccc1,0,0,0,94.4
CC1(C)N=C(N)N=C(N)N1c1ccc(OCC(=O)N2CCOCC2)cc1,75,-,-,-
CCC1SC(=Nc2cccc(C)c2)NC1=O (configuration not stated),0,-,-,-
O=C(N/N=C/c1ccccn1)c1cc([N+](=O)[O-])cc([N+](=O)[O-])c1,0,0,0,0
COC(=O)CNC(=O)COC(=O)c1ccc(Cl)nc1,0,0,0,0
O=c1cc(-c2ccc(O)cc2)oc2ccc3ccccc3c12,89.6,-,-,-
COc1ccc(N2C(N)=NC(N)=NC23CCCC3)cc1,0,0,0,0
O=C(Nc1ccccc1)C(=O)c1cn(CC(=O)N2CCCCC2)c2ccccc12,0,0,0,0
C(=C\c1ccco1)/c1nc2ccccc2[nH]1,51,0,0,83
Cc1ccc(C(=O)N/N=C\c2ccccc2[N+](=O)[O-])cn1,52,-,0,78
Cc1ccc(NC(=O)c2nc(S(=O)(=O)Cc3ccccc3)ncc2Cl)cc1,65.0,-,-,-
COc1ccc(-c2nn(-c3ccccc3)cc2C(=O)O)cc1OC,0,0,0,81.9
CC(=O)c1ccc(NC(=O)CSc2nnc(-c3ccco3)c(-c3ccco3)n2)cc1,0,0,0,0
O=C(c1ccco1)n1c(=S)nc2ccccn21,0,0,0,68
COc1cc(SC)ccc1C(=O)Nc1cccc(C)n1,0,-,0,70
COc1ccc(-c2nc3nc(C)cc(C)n3n2)cc1,0,0,0,59
NS(=O)(=O)c1ccc(NC(=O)COC(=O)c2ccc3c(c2)OCCO3)cc1,0,0,0,0
COc1ccc(/C=C2\CN(Cc3ccccc3)C/C(=C\c3ccc(OC)c(O)c3)C2=O)cc1O,0,-,-,-
O=C(c1cc(-c2ccc3c(c2)OCO3)on1)N1CCOCC1,0,0,0,70
CC(=O)c1ccc(C(C)(C)c2ccc(C(C)=O)s2)s1,0,0,0,0
Cc1cccc(C)c1OCC(=O)Nc1ccc(N2CCOCC2)cc1,0,0,0,0
Nc1ncnc2c(C3OC(CO)C(O)C3O)scc12 (configuration not stated),57,-,-,-
CC(=O)Nc1ccc(/C=C2\Sc3ccccc3C2=O)cc1,0,0,-,-
O=C(Nc1cccnc1)c1cc(-c2ccc(F)cc2)on1,0,0,0,53.9
CCOC(=O)c1c2c(n(C)c1C)C(=O)C(=O)c1ccc(Br)cc1-2,97,-,-,-
SMILES,TRAIL sens C8,PPC-1+TRAIL kill,FLuc stim CS,FLuc inhib CS
O=C(NNC(=O)c1cc(-c2ccc(Cl)cc2)nc2ccccc12)c1csc(N2CCOCC2)n1,0,-,-,-
COc1ccc(-c2csc(NC(=S)NC(=O)c3ccccc3)n2)cc1Br,0,0,-,-
O=C(Nc1nc(-c2ccccc2)cs1)c1ccc(N2CCOCC2)c([N+](=O)[O-])c1,83.4,0,0,0
COC(=O)c1cc(C(=O)OC)n(Cc2ccc(F)cc2)c1C,0,0,0,0
Cc1cc(C)nc(SCc2cc(=O)c(OC(=O)c3ccc(Br)o3)co2)n1,0,0,0,60.1
Cc1ccc(Nc2nc(N)c3ccccc3n2)cc1C,78.9,-,-,-
CCC(C)NC(=O)c1cc2cc3ccc(OC)cc3nc2s1 (configuration not stated),0,0,0,59
CCCC[n+]1ccn(C2=C([O-])c3ccccc3C(=O)/C2=N\S(=O)(=O)c2ccc(Br)cc2)c1,56,0,0,0
CCC(NC(=O)OC(C)(C)C)C(=O)Oc1ccc2c3c(c(=O)oc2c1)CCC3 (configuration not stated),0,0,0,0
CC(=O)Nc1ccc2c(c1)n(C)c(=O)n2C,0,0,0,0
CC(C)Oc1ccc(Cn2c(=O)oc3ccccc32)cc1,0,-,-,-
S=C(c1ccc(-c2cccc(Cl)c2)o1)N1CCOCC1,0,0,0,0
CC(C)N1CCc2c(sc(NC(=O)c3ccc([N+](=O)[O-])o3)c2C(N)=O)C1,51.6,-,-,-
Cc1c(C(=O)NCC2CCCO2)oc2ccccc12 (configuration not stated),0,-,-,-
CCc1nnc(NC(=O)CSc2nnc(-c3ccoc3C)n2CC(C)C)s1,0,0,0,0
O=[N+]([O-])c1ccc(S(=O)Cc2ccccc2)c([N+](=O)[O-])c1 (configuration not stated),66,-,-,-
Cc1ccc(-c2nn3c(-c4ccco4)nnc3c3ccccc23)cc1S(=O)(=O)NCC1CCCO1 (configuration not stated),0,0,0,0
